Source: ChEMBL document CHEMBL1122774, “Tri- and tetrapeptide analogues of kinins as potential renal vasodilators” (J Med Chem, 1984)
Square brackets hold non-standard residues; d marks the D form. Peptide text beside a SMILES is read from it. * marks the point of attachment. ξ: configuration not given here. ξαMeF = CC(N)(Cc1ccccc1)C(=O)O; Bz = O=C(c1ccccc1)*

System: not listed separately
Assay: Average max percent decrease in RVR (renal vascular resistance) was determined.
Settings: not given
Procedure, shortened: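 Secondary protocol in anesthetized dogs. Drug given as iv infusion at progressively increasing rates, each dose level for 5 min. The maximum effect is taken as the largest percent decrease in renal vascular resistance (RVR) reached with the compound. RVR is calculated as mean arterial blood pressure / mean renal blood flow.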

Q: For H-RPPGFSPFR-OH [BRADYKININ], which Decrease is on record?
A: The Decrease was 67%.

Q: For H-FSPFR-OH [listing 1 of 2 here], which Decrease is on record?
A: Its Decrease is 21%.

System: Canis familiaris
Assay: Compound was evaluated for renal vasodilator activity and represented as ED15 (intravenous administration)
Type: functional
Settings: Canis lupus familiaris
Procedure, shortened: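 Secondary protocol in anesthetized dogs with iv infusion at progressively increasing rates, each level infused 5 min. Potency is the cumulative dose (µg/kg) that lowered renal vascular resistance (MABP / mean RBF) by 15%. Minimum change needed for significance (p = 0.95) is 16% for RVR.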

Q: Which ED15 does the source give for H-FSPFR-OH [listing 2 of 2 here] here?
A: The ED15 was 5.2 µg/kg.

System: Canis familiaris
Assay: Renal vasodilator activity in anesthetized dogs and percent change in heart rate (HR) was determined at 3 ug/kg min
Type: functional, Canis lupus familiaris
Settings: not given
Procedure, shortened: (§1)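 Primary screen in anesthetized dogs (7-17 kg). Drug infused separately at 3, 30 and 300 µg/(kg min), each infusion lasting 5 min, at about 15-min intervals. Read-outs are renal blood flow, mean arterial blood pressure, heart rate, and RVR (MABP / mean RBF), as percent change. Significance thresholds are defined per number of dogs; n = 1-3 dogs.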

Q: With H-FSPFR-OH [listing 2 of 2 here] as the compound, how does the Change read?
A: Its Change is 0.8%.

System: Canis familiaris
Assay: Renal vasodilator activity in anesthetized dogs and percent change in heart rate (HR) was determined at 30 ug/kg min
Type: functional, Canis lupus familiaris
Settings: not given
Procedure, shortened: as §1

Q: With H-FSPFR-OH [listing 2 of 2 here] as the compound, how does the Change read?
A: The Change was 0%.

System: Canis familiaris
Assay: Renal vasodilator activity in anesthetized dogs and percent change in heart rate (HR) was determined at 300 ug/kg min
Type: functional, Canis lupus familiaris
Settings: not given
Procedure, shortened: as §1

Q: Which Change does the source give for H-FSPFR-OH [listing 2 of 2 here] here?
A: The Change was 4.8%.

System: Canis familiaris
Assay: Renal vasodilator activity in anesthetized dogs and percent change in heart rate (HR) was determined at 300 ug/Kg/min
Type: functional, Canis lupus familiaris
Settings: not given
Procedure, shortened: as §1

Q: With `CC(Cc1ccccc1)(NC(=O)[C@@H]1CCCN1C(=O)c1ccccc1)C(=O)N[C@@H](CCCN=C(N)N)C(=O)O` (some centres undefined) (Bz-Pro-[ξαMeF]-Arg-OH) as the compound, how does the Change read?
A: The Change was 6%.

System: Canis familiaris
Assay: Renal vasodilator activity in anesthetized dogs and percent change in mean arterial blood pressure (MABP) was determined at 3 ug/kg min
Type: functional, Canis lupus familiaris
Settings: not given
Procedure, shortened: as §1

Q: For H-FSPFR-OH [listing 2 of 2 here], which Change is on record?
A: The Change was -1.2%.

System: Canis familiaris
Assay: Renal vasodilator activity in anesthetized dogs and percent change in mean arterial blood pressure (MABP) was determined at 30 ug/kg min
Type: functional, Canis lupus familiaris
Settings: not given
Procedure, shortened: as §1

Q: Which Change does the source give for H-FSPFR-OH [listing 2 of 2 here] here?
A: Its Change is 0.5%.

System: Canis familiaris
Assay: Renal vasodilator activity in anesthetized dogs and percent change in mean arterial blood pressure (MABP) was determined at 300 ug/kg min
Type: functional, Canis lupus familiaris
Settings: not given
Procedure, shortened: as §1

Q: Which Change does the source give for H-FSPFR-OH [listing 2 of 2 here] here?
A: Its Change is -5.7%.

System: Canis familiaris
Assay: Renal vasodilator activity in anesthetized dogs and percent change in renal blood flow (RBF) was determined at 3 ug/kg min
Type: functional, Canis lupus familiaris, Kidney
Settings: not given
Procedure, shortened: as §1

Q: With H-FSPFR-OH [listing 2 of 2 here] as the compound, how does the Change read?
A: Its Change is 3%.

System: Canis familiaris
Assay: Renal vasodilator activity in anesthetized dogs and percent change in renal blood flow (RBF) was determined at 30 ug/kg min
Type: functional, Canis lupus familiaris, Kidney
Settings: not given
Procedure, shortened: as §1

Q: For H-FSPFR-OH [listing 2 of 2 here], which Change is on record?
A: The Change was 6.5%.

System: Canis familiaris
Assay: In vivo percent change in renal blood flow at 30 ug/Kg/min.
Type: functional, Canis lupus familiaris, Kidney
Settings: not given
Procedure, shortened: as §1

Q: For `CC(Cc1ccccc1)(NC(=O)[C@@H]1CCCN1C(=O)c1ccccc1)C(=O)N[C@@H](CCCN=C(N)N)C(=O)O` (some centres undefined) (Bz-Pro-[ξαMeF]-Arg-OH), which Change is on record?
A: The Change was 3%.

System: Canis familiaris
Assay: Renal vasodilator activity in anesthetized dogs and percent change in renal blood flow (RBF) was determined at 300 ug/kg min
Type: functional, Canis lupus familiaris, Kidney
Settings: not given
Procedure, shortened: as §1

Q: For H-FSPFR-OH [listing 2 of 2 here], which Change is on record?
A: Its Change is 26.2%.

System: Canis familiaris
Assay: Renal vasodilator activity in anesthetized dogs and percent change in renal vascular resistance (RVR) was determined at 3 ug/kg min
Type: functional, Canis lupus familiaris
Settings: not given
Procedure, shortened: as §1

Q: Which Change does the source give for H-FSPFR-OH [listing 2 of 2 here] here?
A: Its Change is -3.8%.

System: Canis familiaris
Assay: Renal vasodilator activity in anesthetized dogs and percent change in renal vascular resistance (RVR) was determined at 300 ug/kg min
Type: functional, Canis lupus familiaris
Settings: not given
Procedure, shortened: as §1

Q: For H-FSPFR-OH [listing 2 of 2 here], which Change is on record?
A: Its Change is -24.8%.

System: Canis familiaris
Assay: Renal vasodilator activity in anesthetized dogs and percent change in renal vascular resistance (RVR) was determined at 30 ug/kg min
Type: functional, Canis lupus familiaris
Settings: not given
Procedure, shortened: as §1

Q: For H-FSPFR-OH [listing 2 of 2 here], which Change is on record?
A: The Change was -5.1%.

System: Canis familiaris
Assay: In vivo percent change in canine heart rate at 3 ug/Kg/min.
Type: functional, Canis lupus familiaris
Settings: not given
Procedure, shortened: as §1

Q: With `CC(Cc1ccccc1)(NC(=O)[C@@H]1CCCN1C(=O)c1ccccc1)C(=O)N[C@@H](CCCN=C(N)N)C(=O)O` (some centres undefined) (Bz-Pro-[ξαMeF]-Arg-OH) as the compound, how does the Change read?
A: Its Change is -6%.

System: Canis familiaris
Assay: In vivo percent change in canine heart rate at 30 ug/Kg/min.
Type: functional, Canis lupus familiaris
Settings: not given
Procedure, shortened: as §1

Q: Which Change does the source give for `CC(Cc1ccccc1)(NC(=O)[C@@H]1CCCN1C(=O)c1ccccc1)C(=O)N[C@@H](CCCN=C(N)N)C(=O)O` (some centres undefined) (Bz-Pro-[ξαMeF]-Arg-OH) here?
A: The Change was 3%.

System: Canis familiaris
Assay: In vivo percent change in canine mean arterial blood pressure (MABP) at 3 ug/Kg/min.
Type: functional, Canis lupus familiaris
Settings: not given
Procedure, shortened: as §1

Q: With `CC(Cc1ccccc1)(NC(=O)[C@@H]1CCCN1C(=O)c1ccccc1)C(=O)N[C@@H](CCCN=C(N)N)C(=O)O` (some centres undefined) (Bz-Pro-[ξαMeF]-Arg-OH) as the compound, how does the Change read?
A: The Change was -1%.

System: Canis familiaris
Assay: In vivo percent change in canine mean arterial blood pressure (MABP) at 30 ug/Kg/min.
Type: functional, Canis lupus familiaris
Settings: not given
Procedure, shortened: as §1

Q: With `CC(Cc1ccccc1)(NC(=O)[C@@H]1CCCN1C(=O)c1ccccc1)C(=O)N[C@@H](CCCN=C(N)N)C(=O)O` (some centres undefined) (Bz-Pro-[ξαMeF]-Arg-OH) as the compound, how does the Change read?
A: The Change was 1%.

System: Canis familiaris
Assay: In vivo percent change in canine mean arterial blood pressure (MABP) at 300 ug/Kg/min.
Type: functional, Canis lupus familiaris
Settings: not given
Procedure, shortened: as §1

Q: With `CC(Cc1ccccc1)(NC(=O)[C@@H]1CCCN1C(=O)c1ccccc1)C(=O)N[C@@H](CCCN=C(N)N)C(=O)O` (some centres undefined) (Bz-Pro-[ξαMeF]-Arg-OH) as the compound, how does the Change read?
A: The Change was -4%.

System: Canis familiaris
Assay: In vivo percent change in canine renal blood flow (RBF) at 3 ug/Kg/min.
Type: functional, Canis lupus familiaris, Kidney
Settings: not given
Procedure, shortened: as §1

Q: With `CC(Cc1ccccc1)(NC(=O)[C@@H]1CCCN1C(=O)c1ccccc1)C(=O)N[C@@H](CCCN=C(N)N)C(=O)O` (some centres undefined) (Bz-Pro-[ξαMeF]-Arg-OH) as the compound, how does the Change read?
A: The Change was 4%.

System: Canis familiaris
Assay: In vivo percent change in canine renal blood flow (RBF) at 300 ug/Kg/min.
Type: functional, Canis lupus familiaris, Kidney
Settings: not given
Procedure, shortened: as §1

Q: With `CC(Cc1ccccc1)(NC(=O)[C@@H]1CCCN1C(=O)c1ccccc1)C(=O)N[C@@H](CCCN=C(N)N)C(=O)O` (some centres undefined) (Bz-Pro-[ξαMeF]-Arg-OH) as the compound, how does the Change read?
A: Its Change is -3%.

System: Canis familiaris
Assay: In vivo percent change in canine renal vascular resistance (RVR) at 3 ug/Kg/min.
Type: functional, Canis lupus familiaris
Settings: not given
Procedure, shortened: as §1

Q: Which Change does the source give for `CC(Cc1ccccc1)(NC(=O)[C@@H]1CCCN1C(=O)c1ccccc1)C(=O)N[C@@H](CCCN=C(N)N)C(=O)O` (some centres undefined) (Bz-Pro-[ξαMeF]-Arg-OH) here?
A: The Change was -5%.

System: Canis familiaris
Assay: In vivo percent change in canine renal vascular resistance (RVR) at 30 ug/Kg/min.
Type: functional, Canis lupus familiaris
Settings: not given
Procedure, shortened: as §1

Q: For `CC(Cc1ccccc1)(NC(=O)[C@@H]1CCCN1C(=O)c1ccccc1)C(=O)N[C@@H](CCCN=C(N)N)C(=O)O` (some centres undefined) (Bz-Pro-[ξαMeF]-Arg-OH), which Change is on record?
A: The Change was -2%.

System: Canis familiaris
Assay: In vivo percent change in canine renal vascular resistance (RVR) at 300 ug/Kg/min.
Type: functional, Canis lupus familiaris
Settings: not given
Procedure, shortened: as §1

Q: Which Change does the source give for `CC(Cc1ccccc1)(NC(=O)[C@@H]1CCCN1C(=O)c1ccccc1)C(=O)N[C@@H](CCCN=C(N)N)C(=O)O` (some centres undefined) (Bz-Pro-[ξαMeF]-Arg-OH) here?
A: Its Change is 0%.

System: not listed separately
Assay: Ratio of ED20 of MABP (mean arterial blood pressure) to the ED15 of RVR ( renal vascular resistance).
Type: functional
Settings: not given
Procedure, shortened: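 Anesthetized dogs in the secondary cumulative-infusion protocol, each dose level 5 min. Selectivity ratio is the dose giving a 20% change in mean arterial blood pressure divided by the cumulative dose lowering renal vascular resistance 15% (RVR ED15).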

Q: For H-FSPFR-OH [listing 2 of 2 here], which Ratio is on record?
A: Its Ratio is over 1158.

System: not listed separately
Assay: Ratio of ED30 of iliac vascular resistant (IVR) to the ED15 of RVR (renal vascular resistance)
Type: functional
Settings: not given
Procedure, shortened: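 Anesthetized dogs in the secondary cumulative-infusion protocol, each dose level 5 min. Selectivity ratio is the dose giving a 30% change in iliac vascular resistance divided by the RVR ED15, the cumulative dose decreasing renal vascular resistance by 15%.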

Q: With H-FSPFR-OH [listing 2 of 2 here] as the compound, how does the Ratio read?
A: The Ratio was over 1160.
